The subject of data set [1] is Cryptococcus neoformans. Kind of data set: Antifungal activity against Cryptococcus neoformans ATCC 350 after 70 to 74 hrs by alamar blue dye based CLSI method. It is filed as functional. For orientation: Alamar Blue is a resazurin reagent that responds to reducing activity.
For data set [2], the system named is Vero. Kind of data set: Cytotoxicity against African green monkey Vero cells assessed as reduction in cell viability after 48 hrs by neutral red uptake assay. It is filed as cell-based. Particulars: chlorocebus sabaeus. An outline of the steps: (§1)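 Cells seeded at 25 000 per well and grown 24 h to confluence, then exposed to peptides up to 10 μg/mL for 48 h; viability by modified neutral red uptake; doxorubicin positive control, DMSO negative control.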

A short description of data set [3]: Selectivity index, ratio of cytotoxicity against human SKOV3 cells to IC50 for Staphylococcus aureus ATCC 29213. It counts as toxicity, cell-based. Particulars: read-out: Selectivity Index. An outline of the steps:
(§2)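 Selectivity index is the ratio CTX/IC50. For CTX, cells were seeded at 25 000 per well and grown 24 h, then exposed to peptide up to 10 μg/mL for 48 h, with viability by neutral red uptake. […] The inoculum was 5 × 10^5 CFU/mL, with OD530 read before and after incubation.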

A short description of data set [4]: Selectivity index, ratio of cytotoxicity against human SKOV3 cells to IC50 for Cryptococcus neoformans ATCC 90113. The settings on record: read-out: Selectivity Index. It is filed as toxicity, cell-based.
For data set [5], the system named is LLC-PK1. The data set can be described thus: Cytotoxicity against pig LLC-PK1 cells assessed as reduction in cell viability after 48 hrs by neutral red uptake assay. It is filed as cell-based, Sus scrofa. The settings on record: llc-pk1, 48 h. Put shortly:
as §1

The nature of data set [6]: Selectivity index, ratio of cytotoxicity against human SK-MEL cells to IC50 for Staphylococcus aureus ATCC 29213. Particulars: read-out: Selectivity Index. It is filed as toxicity, cell-based. An outline of the steps: as §2
A short description of data set [7]: Selectivity index, ratio of cytotoxicity against African green monkey VERO cells to IC50 for Cryptococcus neoformans ATCC 90113. It counts as toxicity, cell-based. The settings on record: read-out: Selectivity Index.
Data set [8] has as its system SK-OV-3. Kind of data set: Cytotoxicity against human SKOV3 cells assessed as reduction in cell viability after 48 hrs by neutral red uptake assay. Particulars: sk-ov-3, 48 h. It is filed as cell-based. An outline of the steps:
as §1

Data set [9] concerns BT-549. The data set can be described thus: Cytotoxicity against human BT549 cells assessed as reduction in cell viability after 48 hrs by neutral red uptake assay. It is filed as cell-based. Particulars: bt-549, 48 h. An outline of the steps: as §1
Data set [10] in a line: Selectivity index, ratio of cytotoxicity against human BT549 cells to IC50 for methicillin-resistant Staphylococcus aureus ATCC 33591. It is filed as toxicity, cell-based. The settings on record: read-out: Selectivity Index. Put shortly: (§3)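 Selectivity index is the ratio CTX/IC50. For CTX, cells were seeded at 25 000 per well and grown 24 h, then given peptide up to 10 μg/mL for 48 h, with neutral red uptake read-out. […] OD530 was read before and after 16−20 h at 35 °C.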

Data set [11] in a line: Selectivity index, ratio of cytotoxicity against pig LLC-PK1 cells to IC50 for Staphylococcus aureus ATCC 29213. It counts as toxicity, cell-based. Particulars: read-out: Selectivity Index. An outline of the steps:
as §2

Data set [12] is described as follows: Selectivity index, ratio of cytotoxicity against pig LLC-PK1 cells to IC50 for Cryptococcus neoformans ATCC 90113. Particulars: read-out: Selectivity Index. It counts as toxicity, cell-based.
Data set [13] in a line: Selectivity index, ratio of cytotoxicity against pig LLC-PK1 cells to IC50 for methicillin-resistant Staphylococcus aureus ATCC 33591. It is filed as toxicity, cell-based. Particulars: read-out: Selectivity Index. An outline of the steps: as §3
Data set [14] can be described thus: Selectivity index, ratio of cytotoxicity against human BT549 cells to IC50 for Staphylococcus aureus ATCC 29213. The settings on record: read-out: Selectivity Index. It counts as toxicity, cell-based. Put shortly: as §2
Data set [15] has as its system Candida. Kind of data set: Antifungal activity against Candida. It counts as functional.
The test system of data set [16] is Aspergillus. The data set can be described thus: Antifungal activity against Aspergillus. It is filed as functional.
The nature of data set [17]: Selectivity index, ratio of cytotoxicity against human SKOV3 cells to IC50 for methicillin-resistant Staphylococcus aureus ATCC 33591. It counts as toxicity, cell-based. The settings on record: read-out: Selectivity Index. An outline of the steps: as §3
Data set [18] is described as follows: Selectivity index, ratio of cytotoxicity against African green monkey VERO cells to IC50 for Staphylococcus aureus ATCC 29213. It counts as toxicity, cell-based. Particulars: read-out: Selectivity Index. An outline of the steps:
as §2

Data set [19] can be described thus: Selectivity index, ratio of cytotoxicity against human BT549 cells to IC50 for Cryptococcus neoformans ATCC 90113. It counts as toxicity, cell-based. Particulars: read-out: Selectivity Index.
A short description of data set [20]: Selectivity index, ratio of cytotoxicity against human SK-MEL cells to IC50 for Cryptococcus neoformans ATCC 90113. It is filed as toxicity, cell-based. The settings on record: read-out: Selectivity Index.
The subject of data set [21] is Cryptococcus neoformans. Kind of data set: Antifungal activity against Cryptococcus neoformans ATCC 90113 after 70 to 74 hrs by alamar blue dye based CLSI method. It counts as functional.
Data set [22] can be described thus: Selectivity index, ratio of cytotoxicity against human SK-MEL cells to IC50 for methicillin-resistant Staphylococcus aureus ATCC 33591. It is filed as toxicity, cell-based. The settings on record: read-out: Selectivity Index. Put shortly: as §3
Data set [23] concerns Staphylococcus aureus. Kind of data set: Antibacterial activity against Staphylococcus aureus ATCC 29213 after […] hrs by alamar blue dye based CLSI method. It counts as functional.
Data set [24] relates to Staphylococcus aureus. Kind of data set: Antibacterial activity against methicillin-resistant Staphylococcus aureus ATCC 33591 after 16 to 20 hrs by alamar blue dye based CLSI method. It is filed as functional.
Data set [25] is described as follows: Selectivity index, ratio of cytotoxicity against African green monkey VERO cells to IC50 for methicillin-resistant Staphylococcus aureus ATCC 33591. Particulars: read-out: Selectivity Index. It counts as toxicity, cell-based. An outline of the steps: as §3
Data set [26] deals with SK-MEL. Kind of data set: Cytotoxicity against human SK-MEL cells assessed as reduction in cell viability after 48 hrs by neutral red uptake assay. It is filed as cell-based. Put shortly:
as §1

Data set [27] concerns Escherichia coli. Kind of data set: Antibacterial activity against Escherichia coli ATCC 35218 after 16 to 20 hrs by alamar blue dye based CLSI method. It is filed as functional.
For data set [28], the system named is Cryptococcus neoformans. The data set can be described thus: Fungicidal activity against Cryptococcus neoformans ATCC 350 at 0.89 ug/ml after 4 hrs by time kill assay. It counts as functional.

Converted amounts (≈) assume the structure as drawn. The source made the active and inactive calls.

The MIC is the least concentration at which growth counts as inhibited. As usually defined, the IC50 is the concentration that gives 50% inhibition. The MFC is the lowest tested concentration that kills the fungus rather than only halting it. In general, MBC refers to the smallest concentration meeting the test's criterion for killing.

In data set [1], `OC(Cn1cncn1)(Cn1cncn1)c1ccc(F)cc1F` [FLUCONAZOLE] yielded an MIC of 9.57 µg/mL (≈ 31.2 µM).
In the case of `COC(=O)[C@H](Cc1c[nH]c(-c2ccc(C(C)(C)C)cc2)n1)NC(=O)[C@H](Cc1c[nH]c2ccccc12)NC(=O)[C@@H](N)Cc1c[nH]c(-c2ccc(C(C)(C)C)cc2)n1`, the Activity in data set [2], in [5], in data set [8], in data set [9] and in [26] was > 10 µg/mL in each case. For the same compound, the selectivity ratio in data set [3] was > 2.3; in data set [4] it was > 12; in [6] it was > 2.3; in data set [7] it was > 12; in data set [10] it was > 1.49; in data set [11] it was > 2.3. Further, the selectivity ratio in data set [12] is > 12; in [13], > 1.49; in [14] it was > 2.3; in data set [17] it was > 1.49; in data set [18] it was > 2.3; in data set [19], > 12. The figures for the selectivity ratio in data set [20], in data set [22] and in data set [25] were > 12, > 1.49 and > 1.49, respectively. Besides, the outcome in data set [15], in data set [16] and in [27] was inactive. The figures for the 50% inhibitory concentration (IC50) in data set [21], in data set [23] and in data set [24] were 0.83 µg/mL (≈ 1.1 µM), 4.33 µg/mL (≈ 5.72 µM) and 6.71 µg/mL (≈ 8.86 µM), respectively. Moreover, the minimal fungicidal concentration (MFC) in [21] turned out to be 1.25 µg/mL (≈ 1.65 µM). Besides, the minimum inhibitory concentration (MIC) was 1.25 µg/mL (≈ 1.65 µM) in data set [21], 10 µg/mL (≈ 13.2 µM) in [23] and > 20 µg/mL in data set [24]. Moreover, the MBC in data set [23] and in [24] was > 20 µg/mL throughout.
On to `CC(C)(C)c1ccc(-c2nc(C[C@H](NC(=O)[C@H](Cc3c[nH]c4ccccc34)NC(=O)[C@@H](N)Cc3c[nH]c(-c4ccc(C(C)(C)C)cc4)n3)C(=O)NCc3ccccc3)c[nH]2)cc1`, for which the Activity in data set [2], in [5], in data set [8], in data set [9] and in data set [26] was > 10 µg/mL throughout. Besides, the selectivity ratio in data set [3] is > 2.68; in data set [4], > 3.8; in [6], > 2.68; in [7] it was > 3.8; in data set [10] it was > 1.49; in data set [11] it was > 2.68. Also, the selectivity ratio in [12] is > 3.8; in data set [13], > 1.49; in [14], > 2.68; in data set [17], > 1.49; in data set [18] it was > 2.68; in data set [19] it was > 3.8. The selectivity ratio is > 3.8 in data set [20], > 1.49 in [22] and > 1.49 in data set [25]. Further, the outcome in [15], in data set [16] and in data set [27] was inactive. The IC50 came to 2.6 µg/mL (≈ 3.12 µM) in data set [21], 3.72 µg/mL (≈ 4.47 µM) in data set [23] and 6.7 µg/mL (≈ 8.05 µM) in data set [24]. In [21], this compound returned a minimal fungicidal concentration (MFC) of 5 µg/mL (≈ 6.01 µM). For the same compound, the MIC is 5 µg/mL (≈ 6.01 µM) in data set [21], 10 µg/mL (≈ 12 µM) in [23] and > 20 µg/mL in data set [24]. For the same compound, the minimal bactericidal concentration (MBC) in data set [23] was 20 µg/mL (≈ 24 µM); in [24] it was > 20 µg/mL.
As to `C[C@@H]1[C@H](O)[C@@H](C)/C=C/C=C/C=C/C=C/C=C/C=C/C=C/[C@H](O[C@@H]2O[C@H](C)[C@@H](O)[C@H](N)[C@@H]2O)C[C@@H]2O[C@](O)(C[C@@H](O)C[C@@H](O)[C@H](O)CC[C@@H](O)C[C@@H](O)CC(=O)O[C@H]1C)C[C@H](O)[C@H]2C(=O)O` [AMPHOTERICIN B], 0.89 µg/mL (≈ 0.963 µM) was the least that counted as inhibitory in data set [1] (MIC). In data set [21], this compound returned a minimum fungicidal concentration (MFC) of 1.25 µg/mL (≈ 1.35 µM) and a minimum inhibitory concentration (MIC) of 1.25 µg/mL (≈ 1.35 µM). Moreover, the outcome in data set [28] was Active.

The values are drawn from ChEMBL document CHEMBL4011658 (J Med Chem, 2017).
